According to ChEMBL document CHEMBL3046721, “3-(Arylthiomethyl)isoxazole-4,5-dicarboxamides: chemoselective nucleophilic chemistry and insecticidal activity” (2009):
Calls of active or inactive are those of the source. Unless noted, the calls are words filed in the database; no cut-off is given here.

What was measured:
Aedes aegypti = experiment: Insecticidal activity against larvae of Aedes aegypti assessed as mortality after 3 days by high-throughput screening assay; type: functional, organism-based
Procedure, shortened: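 One-day-old larvae placed in 96-well plates pre-treated with 6 μg/well, applied in 15 μl DMSO-acetone-water (1:1:8) and dried. Plates lidded, held at room temperature, mortality graded 3 days post-treatment. Six replicates per treatment.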

Spodoptera exigua [1] = experiment: Insecticidal activity against larvae of Spodoptera exigua fed with artificial diet containing compound assessed as mortality after 6 days by high-throughput screening assay; type: functional; set-up: concentration or dose not given beside the values
Procedure, shortened: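 Artificial diet (100 μl/well, 96-well) pretreated with 12 μg compound in 30 μl DMSO-acetone-water (2:1:7), dried several hours, then seeded with eggs. Plates covered, kept in dark at 29°C, mortality recorded 6 days post-treatment. Six replicates per treatment.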

Helicoverpa zea = experiment: Insecticidal activity against second-instar larval stage of Helicoverpa zea (corn earworm) fed with artificial diet containing compound assessed as mortality after 5 days by diet-based secondary assay; type: functional, organism-based
Procedure, shortened: (§1)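 Follow-up for primary-screen hits (>67% mortality): 128-well diet trays, 1 mL diet containing selected dosages, second-instar larvae. Wells covered with clear plastic, eight wells per treatment, percent mortality averaged over eight wells at 5 days. Approximate LC50 estimated by probit analysis.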

Spodoptera exigua [2] = experiment: Insecticidal activity against second-instar larval stage of Spodoptera exigua fed with artificial diet containing compound assessed as mortality at 50 ug/cm2 after 5 days by diet-based secondary assay; type: functional; settings: 120 h
Procedure, shortened: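 Second-instar larvae on 128-well trays with 1 mL diet dosed at 50 μg/cm2, eight wells per treatment under clear plastic. Percent mortality averaged over the eight wells, scored 5 days after assay start; tested only on primary-screen hits (>67% mortality).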

Spodoptera exigua [3] = experiment: Insecticidal activity against second-instar larval stage of Spodoptera exigua fed with artificial diet containing compound assessed as mortality after 5 days by diet-based secondary assay; type: functional; procedure, shortened: as §1

Row | Compound | mortality (Aedes aegypti) | mortality (Spodoptera exigua [1]) [%] | mortality (Helicoverpa zea) | mortality at 50 µg/cm2 (Spodoptera exigua [2]) [%] | LC50 (Spodoptera exigua [3]) [microg/cm2]
1 | COCCNC(=O)c1c(CS(=O)(=O)c2ccc(Cl)cc2)noc1C(=O)NCc1ccccc1 | inactive | 100 | inactive | 0 | –
2 | CC(C)CCNC(=O)c1onc(CSc2ccc(F)cc2)c1C(=O)NCCC(C)C | inactive | 100 | inactive | 38 | –
3 | CCCNC(=O)c1c(CS(=O)(=O)c2ccccc2)noc1C(=O)NCc1ccccc1 | inactive | 100 | inactive | 0 | –
4 | CCCCNC(=O)c1c(CS(=O)(=O)c2ccc(Cl)cc2)noc1C(=O)NCc1ccccc1 | inactive | 83 | inactive | 0 | –
5 | CCCCNC(=O)c1c(CSc2ccccc2)noc1C(=O)NCc1ccccc1 | inactive | 100 | inactive | 0 | –
6 | CC(C)CCNC(=O)c1onc(CSc2ccc(Cl)cc2)c1C(=O)NCCC(C)C | inactive | 100 | inactive | 0 | –
7 | CCCCNC(=O)c1c(CSc2ccc(Cl)cc2)noc1C(=O)NCc1ccccc1 | inactive | 83 | inactive | 0 | –
8 | CCCNC(=O)c1onc(CS(=O)(=O)c2ccc(Cl)cc2)c1C(=O)NCCC | inactive | 83 | inactive | 0 | –
9 | COCCNC(=O)c1onc(CS(=O)(=O)c2ccccc2)c1C(=O)NCCOC | inactive | 83 | inactive | 75 | 19
10 | CCCCNC(=O)c1onc(CS(=O)(=O)c2ccccc2)c1C(=O)NCCCC | inactive | 100 | inactive | 75 | 30
11 | CC[C@H]1CCC[C@H](O[C@H]2CC[C@H](N(C)C)[C@@H](C)O2)[C@@H](C)C(=O)C2=C[C@@H]3[C@@H](C=C(C)[C@@H]4C[C@@H](O[C@@H]5O[C@@H](C)[C@H](OC)[C@@H](OC)[C@H]5OC)C[C@@H]34)[C@@H]2CC(=O)O1.CC[C@H]1CCC[C@H](O[C@H]2CC[C@H](N(C)C)[C@@H](C)O2)[C@@H](C)C(=O)C2=C[C@@H]3[C@@H](C=C[C@@H]4C[C@@H](O[C@@H]5O[C@@H](C)[C@H](OC)[C@@H](OC)[C@H]5OC)C[C@@H]34)[C@@H]2CC(=O)O1 | – | – | – | – | 0.06
12 | C=CCNC(=O)c1onc(CS(=O)(=O)c2ccc(Cl)cc2)c1C(=O)NCC=C | inactive | 100 | inactive | 0 | –
13 | C=CCNC(=O)c1c(CSc2ccc(Cl)cc2)noc1C(=O)NCc1ccccc1 | inactive | 83 | inactive | 0 | –
14 | Cc1cc(C)cc(SCc2noc(C(=O)NCc3ccccc3)c2C(=O)NCc2ccccc2)c1 | inactive | 83 | inactive | 0 | –
15 | CCCNC(=O)c1c(CS(=O)(=O)c2ccc(Cl)cc2)noc1C(=O)NCc1ccccc1 | inactive | 100 | inactive | 0 | –
16 | CC(C)NC(=O)c1c(CSc2ccc(Cl)cc2)noc1C(=O)NCc1ccccc1 | inactive | 100 | inactive | 0 | –
